Calls of active or inactive are those of the source. No cut-off for these calls is given here.
Columns and labels:
Mus musculus [1] = test: Anticonvulsant activity in Kunming mouse assessed as protection against maximal electric shock-induced seizures at 300 mg/kg, ip measured after 4 hrs; assay type: functional, organism-based; set-up: dose 300 mg/kg
Method in brief: (§1)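 KunMing mice (18–22 g), compounds dissolved in DMSO, given i.p. at 30, 100 and 300 mg/kg, three mice per dose. Current applied through corneal electrodes for 0.2 s at 0.5 h and 4 h after dosing. Protection is abolition of tonic hind-leg extension, scored as protected/tested.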

Mus musculus [2] = test: Anticonvulsant activity in Kunming mouse assessed as protection against maximal electric shock-induced seizures at 30 mg/kg, ip measured after 4 hrs; assay type: functional, organism-based; set-up: dose 30 mg/kg; method in brief: as §1
Mus musculus [3] = test: Anticonvulsant activity in Kunming mouse assessed as protection against maximal electric shock-induced seizures at 100 mg/kg, ip measured after 4 hrs; assay type: functional, organism-based; set-up: dose 100 mg/kg; method in brief: as §1
Mus musculus [4] = test: Anticonvulsant activity in Kunming mouse assessed as protection against maximal electric shock-induced seizures at 30 mg/kg, ip measured after 0.5 hrs; assay type: functional, organism-based; set-up: dose 30 mg/kg; method in brief: as §1
Mus musculus [5] = test: Anticonvulsant activity in Kunming mouse assessed as protection against maximal electric shock-induced seizures at 300 mg/kg, ip measured after 0.5 hrs; assay type: functional, organism-based; set-up: dose 300 mg/kg; method in brief: as §1
Mus musculus [6] = test: Anticonvulsant activity in Kunming mouse assessed as protection against maximal electric shock-induced seizures at 100 mg/kg, ip measured after 0.5 hrs; assay type: functional, organism-based; set-up: dose 100 mg/kg; method in brief: as §1
Mus musculus [7] = test: Neurotoxicity in Kunming mouse at 300 mg/kg, ip after 0.5 hrs; assay type: toxicity, organism-based; set-up: dose 300 mg/kg, route intraperitoneal; conditions: in vivo
Method in brief: (§2)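 Rotarod neurotoxicity in KunMing mice (18–22 g) trained on a 3.2 cm diameter rod at 10 rpm. Compounds in DMSO were given i.p. at 30, 100 and 300 mg/kg, three mice per dose, and tested at 0.5 h and 4 h after dosing.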

Mus musculus [8] = test: Neurotoxicity in Kunming mouse at 100 mg/kg, ip after 4 hrs; assay type: toxicity, organism-based; set-up: dose 100 mg/kg, route intraperitoneal; conditions: in vivo; method in brief: as §2
Mus musculus [9] = organism: Mus musculus; test: Protective index, ratio of TD50 for neurotoxicity in Kunming mouse to ED50 for inhibition of MES-induced seizures in Kunming mouse; assay type: functional
Mus musculus [10] = test: Anticonvulsant activity against maximal electric shock-induced seizures in ip dosed Kunming mouse assessed as median effective dose; assay type: functional
Method in brief: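 Phase-II MES test in KunMing mice (18–22 g), DMSO vehicle, corneal electrode stimulus 0.2 s. Groups of 10 mice got a range of i.p. doses until at least three points fell within 10–90% seizure protection, giving the median effective dose. Endpoint is abolition of tonic hind-leg extension.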

Mus musculus [11] = test: Neurotoxicity in Kunming mouse at 100 mg/kg, ip after 0.5 hrs; assay type: toxicity, organism-based; set-up: dose 100 mg/kg, route intraperitoneal; conditions: in vivo; method in brief: as §2
Mus musculus [12] = test: Neurotoxicity in Kunming mouse at 300 mg/kg, ip after 4 hrs; assay type: toxicity, organism-based; set-up: dose 300 mg/kg, route intraperitoneal; conditions: in vivo; method in brief: as §2
[13] = Neurotoxicity in ip dosed Kunming mouse by rotarod test; assay type: toxicity, organism-based; conditions: in vivo
Method in brief: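 Phase-II rotarod test in KunMing mice trained on a 3.2 cm rod at 10 rpm, DMSO vehicle. Groups of 10 mice got graded i.p. doses until at least three points fell within 10–90% minimal neurotoxicity, giving the median toxic dose.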

| SMILES | Activity (Mus musculus [1]) | Activity (Mus musculus [2]) | Activity (Mus musculus [3]) | Activity (Mus musculus [4]) | Activity (Mus musculus [5]) | Activity (Mus musculus [6]) | Activity (Mus musculus [7]) | Activity (Mus musculus [8]) | Ratio TD50/ED50 (Mus musculus [9]) | ED50 (Mus musculus [10]) [mg/kg] | Activity (Mus musculus [11]) | Activity (Mus musculus [12]) | TD50 [13] [mg/kg] |
| --- | --- | --- | --- | --- | --- | --- | --- | --- | --- | --- | --- | --- | --- |
| CCCCCCN1C(=O)CC(c2ccccc2)n2ncnc21 (configuration not stated) | inactive | inactive | inactive | inactive |  |  |  |  |  |  |  |  |  |
| O=C1CC(c2ccc(Cl)cc2)n2ncnc2N1 (configuration not stated) | inactive | inactive | inactive | inactive | Active |  |  |  |  |  |  |  |  |
| O=C1CC(c2ccccc2Br)n2c(nc3ccccc32)N1 (configuration not stated) | inactive | inactive | inactive | inactive | inactive | inactive |  |  |  |  |  |  |  |
| O=C1CC(c2cccc(Br)c2)n2ncnc2N1 (configuration not stated) | inactive | inactive | inactive | inactive | Active | Active | Non-toxic | Non-toxic | 7 | 84.9 | Non-toxic | Non-toxic | 592 |
| O=C1CC(c2ccccc2)n2ncnc2N1 (configuration not stated) | inactive | inactive | inactive | inactive | Active | Active |  | Non-toxic | 10.5 | 51.9 | Non-toxic | Non-toxic | 548 |
| O=C1CC(c2ccc(Cl)cc2Cl)n2ncnc2N1 (configuration not stated) | inactive | inactive | inactive | inactive | inactive | inactive |  |  |  |  |  |  |  |
| O=C1CC(c2ccccc2Cl)n2ccnc2N1 (configuration not stated) | inactive | inactive | inactive | inactive | Active |  |  |  |  |  |  |  |  |
| O=C1CC(c2ccccc2F)n2nccc2N1 (configuration not stated) | inactive | inactive | inactive |  | Active | Active | Toxic | Non-toxic | 2.5 | 47.3 |  | Non-toxic | 118 |
| O=C1CC(c2ccccc2F)n2c(nc3ccccc32)N1 (configuration not stated) | inactive | inactive | inactive | inactive | inactive | inactive |  |  |  |  |  |  |  |
| O=C1CC(c2ccc(F)cc2)n2ncnc2N1 (configuration not stated) | inactive | inactive | inactive | inactive |  | inactive |  |  |  |  |  |  |  |
| COc1ccc(C2CC(=O)Nc3ncnn32)cc1 (configuration not stated) | inactive | inactive | inactive | inactive |  | inactive |  |  |  |  |  |  |  |
| COc1ccccc1C1CC(=O)Nc2ncnn21 (configuration not stated) | inactive | inactive | inactive | inactive |  | inactive |  |  |  |  |  |  |  |
| O=C1CC(c2ccccc2)n2c(nc3ccccc32)N1 (configuration not stated) | inactive | inactive | inactive | inactive | inactive | inactive |  |  |  |  |  |  |  |
| O=C1CC(c2cccc(Cl)c2)n2ncnc2N1 (configuration not stated) | inactive | inactive | inactive | inactive | Active | Active |  | Non-toxic | 11.2 | 47.3 | Non-toxic | Non-toxic | 528 |
| O=C1CC(c2ccccc2Cl)n2nccc2N1 (configuration not stated) | inactive | inactive | inactive | inactive | Active | Active | Toxic | Non-toxic | 1.5 | 63.4 |  | Non-toxic | 94.7 |
| O=C1CC(c2ccc(Br)cc2)n2ncnc2N1 (configuration not stated) | inactive | inactive | inactive | inactive |  | inactive |  |  |  |  |  |  |  |
| O=C1CC(c2ccccc2Br)n2ccnc2N1 (configuration not stated) | inactive | inactive | inactive | inactive | Active |  |  |  |  |  |  |  |  |
| O=C1CC(c2cccc(C(F)(F)F)c2)n2ncnc2N1 (configuration not stated) | inactive | inactive | inactive | inactive | Active | Active | Toxic | Non-toxic | 2.9 | 54.8 |  | Non-toxic | 158 |
| O=C1CC(c2ccccc2)n2nccc2N1 (configuration not stated) | inactive | inactive | inactive |  | Active | Active | Toxic | Non-toxic | 2.5 | 47.3 |  | Non-toxic | 118 |
| O=C1CC(c2ccccc2Cl)n2c(nc3ccccc32)N1 (configuration not stated) | inactive | inactive | inactive | inactive | inactive | inactive |  |  |  |  |  |  |  |
| O=C1CC(c2ccccc2)n2ncnc2N1Cc1ccccc1 (configuration not stated) | inactive | inactive | inactive | inactive |  |  |  |  |  |  |  |  |  |
| O=C1CC(c2ccccc2F)n2ccnc2N1 (configuration not stated) | inactive | inactive | inactive | inactive | Active | Active |  | Non-toxic | 4.4 | 88 | Non-toxic | Non-toxic | 387 |
| CN1C(=O)CC(c2ccccc2)n2ncnc21 (configuration not stated) | inactive | inactive | inactive | inactive | Active |  |  |  |  |  |  |  |  |
| O=C1CC(c2ccccc2)n2ccnc2N1 (configuration not stated) | inactive | inactive | inactive | inactive | Active | Active | Non-toxic | Non-toxic | 6.7 | 68.2 | Non-toxic | Non-toxic | 458 |
| O=C1CC(c2ccccc2Br)n2nccc2N1 (configuration not stated) | inactive | inactive | inactive | inactive | Active | Active | Toxic | Non-toxic | 3.4 | 39.4 |  | Non-toxic | 132 |
| O=C1CC(c2ccccc2Cl)n2ncnc2N1 (configuration not stated) | inactive | inactive | inactive | Active | Active | Active |  | Non-toxic | 18.2 | 25.5 | Non-toxic | Non-toxic | 465 |
| O=C1CC(c2cccc(F)c2)n2ncnc2N1 (configuration not stated) | inactive | inactive | inactive | inactive |  | inactive |  |  |  |  |  |  |  |
| Cc1ccc(C2CC(=O)Nc3ncnn32)cc1 (configuration not stated) | inactive | inactive | inactive | inactive | Active |  |  |  |  |  |  |  |  |
| CCC1(c2ccccc2)C(=O)NC(=O)NC1=O [PHENOBARBITAL] |  |  |  |  |  |  |  |  |  | 21.8 |  |  |  |
| O=C1CC(c2ccccc2F)n2ncnc2N1 (configuration not stated) | inactive | inactive | inactive |  | Active | Active |  | Non-toxic | 14.4 | 31.7 | Non-toxic | Non-toxic | 456 |

From ChEMBL document CHEMBL1806414, “Synthesis and anticonvulsant activity of 7-phenyl-6,7-dihydro-[1,2,4]triazolo[1,5-a]pyrimidin-5(4H)-ones and their derivatives” (Eur J Med Chem, 2011)
